# Assay results collected from several papers.
# Target: Tyrosine-protein kinase Mer (MERTK, Homo sapiens, UniProt Q12866)
# One construct used (Q12866 21-999): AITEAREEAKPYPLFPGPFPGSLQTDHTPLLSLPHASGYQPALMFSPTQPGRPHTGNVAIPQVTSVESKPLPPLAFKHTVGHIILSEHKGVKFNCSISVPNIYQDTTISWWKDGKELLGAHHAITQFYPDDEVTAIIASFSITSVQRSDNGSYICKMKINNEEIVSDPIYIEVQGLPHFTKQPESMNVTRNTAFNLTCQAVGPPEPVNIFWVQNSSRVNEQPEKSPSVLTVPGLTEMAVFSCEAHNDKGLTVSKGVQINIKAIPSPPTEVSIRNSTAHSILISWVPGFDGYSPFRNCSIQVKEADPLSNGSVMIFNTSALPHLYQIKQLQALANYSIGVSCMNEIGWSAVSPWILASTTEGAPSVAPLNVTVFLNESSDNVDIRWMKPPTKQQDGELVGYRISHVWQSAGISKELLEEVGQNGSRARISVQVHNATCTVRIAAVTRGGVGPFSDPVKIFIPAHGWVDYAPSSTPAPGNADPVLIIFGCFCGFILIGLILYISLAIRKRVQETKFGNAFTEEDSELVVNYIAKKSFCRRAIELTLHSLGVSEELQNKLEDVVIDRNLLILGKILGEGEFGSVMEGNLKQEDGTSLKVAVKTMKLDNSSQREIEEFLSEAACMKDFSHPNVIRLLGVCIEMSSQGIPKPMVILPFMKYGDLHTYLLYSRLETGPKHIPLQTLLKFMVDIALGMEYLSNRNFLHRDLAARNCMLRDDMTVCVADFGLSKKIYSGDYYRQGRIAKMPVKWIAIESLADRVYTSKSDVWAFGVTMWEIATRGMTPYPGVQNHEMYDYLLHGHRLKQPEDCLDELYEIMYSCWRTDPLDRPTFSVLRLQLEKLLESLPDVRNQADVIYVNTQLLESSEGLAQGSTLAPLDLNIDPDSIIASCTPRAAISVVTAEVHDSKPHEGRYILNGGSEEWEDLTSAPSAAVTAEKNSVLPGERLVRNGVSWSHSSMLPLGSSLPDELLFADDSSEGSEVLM
Structure (SMILES),test,conditions,quantity,result
N#CCCc1ccc2c(c1)-c1[nH]c3ccc([N+](=O)[O-])cc3c1CC(=O)N2,cell-free assay,0.5 µM,remaining signal,77.5%
CCN(CC)CCNC(=O)c1c(C)[nH]c(/C=C2\C(=O)Nc3ccc(F)cc32)c1C,"enzyme activity, inhibitor",10 µM,inhibition,98%
COc1cc2c(N3CCN(C(=O)Nc4ccc(OC(C)C)cc4)CC3)ncnc2cc1OCCCN1CCCCC1,cell-free assay,0.5 µM,remaining signal,106%
CN1CCC2(CC1)NC(=O)c1c(c3ccc(Cl)c(Cl)c3n1C)C2C#N (racemic),"thermal stability, DSF",10 µM,ΔTm,-0.4 °C
COc1cc2nccc(Oc3ccc(NC(=O)c4c5n(n(-c6ccc(F)cc6)c4=O)CCCC5)cc3)c2cc1OC,"enzyme activity, inhibitor",0.1 µM,inhibition,100%
CC/C(=N\NC(=O)NCc1cccc(O)c1)c1ccc(O)c(C)c1O,"enzyme activity, inhibitor",0.1 µM,inhibition,5%
CC1(C)NC(=O)c2[nH]c3c(Cl)c(Cl)ccc3c2C1C#N (stereo not drawn),"thermal stability, DSF",10 µM,ΔTm,-1.1 °C
Cc1ccc(Nc2nccc(N(C)c3ccc4c(C)n(C)nc4c3)n2)cc1S(N)(=O)=O,"enzyme activity, inhibitor",10 µM,inhibition,87%
O=C1Nc2ccc(Cl)cc2C1=Cc1cc(Cl)c(O)c(Cl)c1,cell-free assay,0.5 µM,remaining signal,88.4%
CCN1CCC2(CC1)NC(=O)c1c(c3ccc(Cl)c(Cl)c3n1C)C2C#N (racemic),"thermal stability, DSF",10 µM,ΔTm,1 °C
CC(C)CC(=O)N1CCc2nc(-c3ccc(Br)cc3)nc(N(C)Cc3ccccc3)c2C1,"cell-free assay, competition with immobilised ligand",0.1 µM,remaining binding,100%
Cn1c2c(c3ccccc31)C(C#N)C(C)(C)NC2=O (stereo not drawn),"thermal stability, DSF",10 µM,ΔTm,0.8 °C
Cc1sc(C(=O)NC2COC2)cc1-n1cc(NC(=O)Nc2c(F)cccc2Cl)cn1,"enzyme activity, inhibitor",10 µM,remaining activity,103%
CC(C)(C)c1nc2c(s1)c1nc(N)ncc1c1ccc(NS(=O)(=O)c3c(F)cccc3F)c(F)c12,"enzyme activity, inhibitor, radiometric",1 µM,remaining activity,124%
CNCc1ccccc1-c1csc([C@H](C)Nc2nc(C)nc3cc(OC)c(OC)cc23)c1,"cell-free assay, competition with immobilised ligand",1 µM,remaining binding,72%
Cn1c2c(Cl)c(Cl)ccc2c2cc[nH]c(=O)c21,"thermal stability, DSF",10 µM,ΔTm,1.3 °C
CCCCN(CCCC)C(=O)CN1C[C@H](c2cc(OC)c3c(c2)OCO3)[C@@H](C(=O)O)[C@@H]1CC(C)(C)CCC,"cell-free assay, competition with immobilised ligand",1 µM,remaining binding,100%
CC(C)(O)[C@H]1CC[C@H](Nc2ccc3ncc(-c4cccc(C(F)(F)F)c4)n3n2)CC1,"enzyme activity, inhibitor",1 µM,remaining activity,64.1%
CNC(=O)c1cc(Oc2ccc(NC(=O)Nc3ccc(Cl)c(C(F)(F)F)c3)cc2)ccn1,"enzyme activity, inhibitor",10 µM,inhibition,82%
Cc1nccc(COC(=O)N2C[C@@H]3[C@@H](CNC(=O)c4ccc5[nH]nnc5c4)[C@@H]3C2)n1,"cell-free assay, competition with immobilised ligand",1 µM,remaining binding,100%
CCCS(=O)(=O)Nc1ccc(F)c(C(=O)c2c[nH]c3ncc(-c4ccc(Cl)cc4)cc23)c1F,"enzyme activity, inhibitor",1 µM,inhibition,< 10%
CC(C)(O)c1cncc(-c2nc3ccc(F)cc3n2C2CC2)c1,"cell-free assay, competition with immobilised ligand",1 µM,remaining binding,96%
Cc1ccc(NC(=O)c2ccc(C)c(C(F)(F)F)c2)cc1C#Cc1nn(C2CCC(O)CC2)c2ncnc(N)c12 (stereo not drawn),cell-free assay,10 µM,remaining signal,0%
Cc1ccc(C(=O)Nc2ccc(CN3CCN(C)CC3)c(C(F)(F)F)c2)cc1C#Cc1cnc2cccnn12,enzyme activity,23.5 nM,remaining activity,86%
O=C(NC[C@@H]1[C@H]2CN(C(=O)OCc3cc(C(F)(F)F)cc(C(F)(F)F)c3)C[C@@H]12)c1ccc2[nH]nnc2c1,"cell-free assay, competition with immobilised ligand",1 µM,remaining binding,100%
COc1cc2ncnc(Nc3ccc(Oc4ccccc4)c(C)c3C)c2cc1OC,"enzyme activity, inhibitor",1 µM,inhibition,28%
CCCOc1ccc([C@H]2[C@H](C(=O)O)[C@@H](c3ccc4c(c3)OCO4)CN2CC(=O)Nc2c(CC)cccc2CC)cc1,"cell-free assay, competition with immobilised ligand",1 µM,remaining binding,87%
Cc1cnc(NC2CCOCC2)nc1-n1cnc(C(=O)NC(CN)c2cc(F)cc(Cl)c2)c1 (stereo not drawn),"enzyme activity, inhibitor, radiometric",1 µM,remaining activity,96%
Cn1nc(C(F)(F)F)cc1-c1cnc(N2CCc3cc(S(=O)(=O)Nc4c(F)cc(Cl)cc4F)cc(N4CCCC4=O)c32)nc1,"cell-free assay, competition with immobilised ligand",1 µM,remaining binding,100%
Nc1ncnc2occ(-c3ccc(NC(=O)Nc4cc(C(F)(F)F)ccc4F)cc3)c12,cell-free assay,20 µM,remaining signal,0.25%
